Compound activity as filed in PubChem BioAssay.
Scp-1 inhibitor: inhibitors of human Scp-1 phosphatase; Recombinant Scp1, phosphopeptide, malachite green phosphate absorbance; inhibition, % at 20 µM; 340,000 compounds, 0.88% hits;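 active = inhibition above about 50% at 20 µM, limit read from the data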;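 also: plate controls were DMSO wells with enzyme for no effect and wells lacking enzyme for full effect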
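Material – SCP-1 phosphatase catalytic domain, residues 76-261 · Buffer or medium – Acidic Tris acetate buffer with magnesium and detergent · Also added – Phospho 17-mer peptide substrate · Compound – single 20 µM dose, 1% DMSO · Times – 45 min room-temperature reaction, 5 min colour, 30 min stabiliser · Technique – Phosphate-binding colour reagent, absorbance read at 630 nm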
DNMT1 block: blocks human DNA methyltransferase DNMT1 | DNMT1 molecular beacon, Hinp1I cleavage, fluorescence | AID 588458 | 360,000 compounds, 0.83% hits | inhibition (reported as % activation of signal), % at 10 µM | P26358; in the data active = inhibition above about 50%
Target sequence (P26358 504-1616 limits assumed): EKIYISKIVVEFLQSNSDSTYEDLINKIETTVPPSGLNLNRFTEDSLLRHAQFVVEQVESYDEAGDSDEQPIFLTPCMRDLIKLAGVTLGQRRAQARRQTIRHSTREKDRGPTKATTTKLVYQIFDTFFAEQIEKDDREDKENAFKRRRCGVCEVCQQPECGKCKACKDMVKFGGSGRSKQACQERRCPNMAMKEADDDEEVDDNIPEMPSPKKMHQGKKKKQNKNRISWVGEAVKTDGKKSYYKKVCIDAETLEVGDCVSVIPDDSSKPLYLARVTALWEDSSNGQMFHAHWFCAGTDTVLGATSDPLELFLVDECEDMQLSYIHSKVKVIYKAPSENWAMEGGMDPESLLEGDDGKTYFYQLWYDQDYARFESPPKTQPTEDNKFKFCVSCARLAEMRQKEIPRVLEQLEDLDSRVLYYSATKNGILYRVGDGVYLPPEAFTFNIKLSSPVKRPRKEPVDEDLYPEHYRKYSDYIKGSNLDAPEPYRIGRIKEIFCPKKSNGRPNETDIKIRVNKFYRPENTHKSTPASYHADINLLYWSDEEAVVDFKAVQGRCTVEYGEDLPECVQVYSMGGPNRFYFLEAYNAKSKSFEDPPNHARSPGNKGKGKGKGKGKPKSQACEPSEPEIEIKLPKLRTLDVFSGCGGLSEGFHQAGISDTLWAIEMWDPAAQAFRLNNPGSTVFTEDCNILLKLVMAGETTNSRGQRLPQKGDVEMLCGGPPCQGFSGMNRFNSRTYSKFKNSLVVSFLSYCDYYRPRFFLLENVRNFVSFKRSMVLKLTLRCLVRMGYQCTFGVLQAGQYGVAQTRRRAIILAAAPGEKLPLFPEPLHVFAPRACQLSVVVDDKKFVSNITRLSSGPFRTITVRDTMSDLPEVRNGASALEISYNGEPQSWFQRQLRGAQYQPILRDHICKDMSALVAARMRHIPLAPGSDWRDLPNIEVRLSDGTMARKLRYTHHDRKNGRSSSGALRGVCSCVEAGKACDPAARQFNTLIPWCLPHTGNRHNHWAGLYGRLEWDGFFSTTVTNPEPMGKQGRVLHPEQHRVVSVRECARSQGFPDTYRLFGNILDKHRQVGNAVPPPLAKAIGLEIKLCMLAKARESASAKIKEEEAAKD
SUMO1-SIM PPI: modulators of human SUMO1-mediated protein-protein interactions | P63165 | SUMO1 binding to a labelled peptide, TR-FRET, 1 h | inhibition, % at 20 µM | 360,000 compounds, 0.33% hits | AID 602429; in the data active = inhibition above about 37%
LMPTP inh: blocks human LMPTP phosphatase | P24666 | recombinant LMPTP-A, OMFP fluorogenic substrate, fluorescence intensity | inhibition, % at 20 µM | 360,000 compounds, 0.22% hits;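 active = compounds that cut the enzyme signal by at least half of the control window in the single-dose screen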;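 also: plate controls were DMSO wells with enzyme plus substrate for no effect and substrate without enzyme for full effect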
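Assay system: LMPTP-A enzyme. Input: 0.625 nM LMPTP-A final. Probe or stimulus: 400 µM OMFP. Compound dosing: single 20 µM dose. Schedule: 50 min dark incubation at room temperature. Detection: fluorescence intensity of OMFP turnover product. Read-out: percent inhibition versus substrate-only and uninhibited controls. Benchmarks: no-enzyme low control, uninhibited high control.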
STEP block: inhibitors of human striatal-enriched phosphatase STEP | P54829 | recombinant STEP, OMFP fluorogenic substrate, fluorescence | inhibition, % at 20 µM | 360,000 compounds, 0.25% hits | AID 588621;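 active = inhibition at 20 µM, scaled per plate between control wells, above about 37%, limit read from the data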;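 also: 0% = DMSO with enzyme and substrate and 100% = substrate only without enzyme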
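Also added – OMFP at 25 µM · Test system – STEP tyrosine phosphatase · Technique – FITC-channel fluorescence of OMFP product · Schedule – 20 min at room temperature, dark · Evaluation – control-normalized % inhibition with plate pattern correction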
GRK2 aptamer HTS: human GRK2 inhibition via aptamer displacement; P25098; bead flow cytometry, FAM-aptamer displacement from GRK2; inhibition of aptamer binding, % at 10 µM; 330,000 compounds, 0.59% hits;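 active = inhibition of aptamer binding above 40%, roughly 3 SD of noise, on plates passing a quality check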;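 also: median bead fluorescence of bound FAM aptamer so fluorescent compounds give negative values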
Active calls of the source: *; x = not tested or not shown. Sampled rows, rich in hits. Any-hit rate of the full collection: about 2.1%.

SMILES	Scp-1 inhibitor	DNMT1 block	SUMO1-SIM PPI	LMPTP inh	STEP block	GRK2 aptamer HTS
Cn1nc(CC(=O)NCc2ccc(F)cc2)c2ccccc2c1=O	-12.9	3.5	46.1*	0.0	0.0	5.0
CC(NC(=O)c1cccc(S(=O)(=O)N2CCN(Cc3ccccc3)CC2)c1)c1ccccc1Cl (centres undefined)	-8.1	-9.2	-15.0	-6.8	0.9	x
CN1/C(=C\C=[N+](C)c2ccccc2)C(C)(C)c2ccccc21	71.8*	0.9	-3.5	-2.0	0.4	2.0
COc1cc(NC(=O)Cn2c([N+](=O)[O-])cnc2C)c(OC)cc1Cl	-4.7	-2.7	-5.7	-1.1	-1.0	7.0
Cc1cccc(S(=O)(=O)N2C[C@@H](O)COC[C@@H]3O[C@H](CC(=O)NCCCN4CCOCC4)CC[C@H]32)c1	x	x	8.0	-3.5	x	x
CC1=NOC(=O)/C1=C\c1ccc(-c2ccccc2Br)o1	-3.4	51.7*	29.9	5.2	3.4	x
Nc1ccccc1C(=O)NN=Cc1cccc([N+](=O)[O-])c1	x	1.0	-21.9	0.4	-1.3	x
Cc1ccc(-n2ncc3c(=O)[nH]c(SCC(=O)N4CCC(C)CC4)nc32)cc1C	3.5	-1.9	40.7*	1.3	-0.7	x
CC1(C)Cc2c(C#N)c(N3CCN(C(=O)c4ccco4)CC3)nc(-c3ccco3)c2CS1	55.8*	4.2	3.6	-0.3	-7.8	6.0
COc1ccc(-c2nc3cc(NC(=O)c4ccc5c(c4)OCO5)ccc3o2)cc1	22.1	19.0	-0.7	34.0	7.7	0.0
Cc1nc(C)c(-c2csc(Nc3ccc(Cl)cn3)n2)s1	x	-5.7	1.9	2.4	-2.4	x
C#CCN1CCc2onc(-c3ccc(Br)cc3)c2C1=O	x	x	-0.5	-0.4	x	x
Cc1noc(C)c1S(=O)(=O)Nc1ccc2c(c1)C(=O)N([C@H](C)CO)C[C@H](C)[C@@H](CN(C)C(=O)Nc1ccccc1)O2	79.3*	2.6	4.2	-1.8	-0.1	0.0
O=C(Nc1ccc(C(=O)O)cc1)/C(=C\c1ccc2c(c1)OCO2)NC(=O)c1ccccc1Cl	x	0.5	-5.5	-1.5	-1.4	x
Cc1cn([C@H]2C[C@H](O)[C@@H](CNCc3ccccc3OCCCN3CCOCC3)O2)c(=O)[nH]c1=O	x	1.6	-1.5	-1.2	0.3	x
Cc1ccc(-c2nnn(CC(=O)N(Cc3cccs3)C(C(=O)NC3CCCC3)c3ccncc3)n2)cc1 (centres undefined)	12.6	-20.6	44.6*	1.3	3.4	2.0
COc1ccc(-c2coc3c(C(=O)NCC4CC4)cccc23)c(C)c1	x	-1.4	7.5	3.7	4.8	x
CCn1cc(C(=O)NCc2ccc3c(c2)OCO3)c(=O)c2cc(F)c(N3CCN(C(=O)c4ccco4)CC3)cc21	8.8	-15.8	7.7	53.4*	4.7	2.0
CC(C)Oc1ccc(CCc2n[nH]c(=S)n2-c2ccccc2)cc1	16.4	-0.5	-4.3	0.1	-0.3	1.0
O=C1C(=Cc2ccc(Br)o2)C(=O)c2ccccc21	65.5*	108.3*	103.2*	78.4*	95.8*	7.0
O=C(NC1(O)C(=O)c2ccccc2C1=O)c1ccc(C(F)(F)F)cc1	3.1	60.7*	6.9	3.7	1.6	0.0
Cc1ccc(NC(=O)C2CCCN2C(=O)c2cccs2)c(C)c1 (centres undefined)	17.0	0.5	-9.6	-2.3	-3.2	0.0
O=C(c1ccc(Br)o1)N1CCN(c2ccc3nnc(-c4ccc(F)cc4)n3n2)CC1	6.1	-7.5	48.8*	0.1	2.3	6.0
CCCCCCCCN1C(=O)[C@H](CC(=O)N2CCN(C(=O)C3CC3)CC2)C[C@@]2(C(=O)OCC)CCCC=C12	x	x	1.9	0.4	x	x
COCCCNCCCOc1ccc(C(C)(C)c2ccccc2)cc1	-11.7	3.1	1.9	-2.6	1.6	0.0
SMILES	Scp-1 inhibitor	DNMT1 block	SUMO1-SIM PPI	LMPTP inh	STEP block	GRK2 aptamer HTS
CCn1cc(C(=O)O)c(=O)c2cc(F)c(N3CCN(C(=S)NC(=O)c4ccccc4C)CC3)cc21	-15.5	0.1	10.8	64.2*	3.5	3.0
COc1ccc(-c2noc(CCCC(=O)N3CCN(c4cc(C)ccc4C)CC3)n2)cc1	3.9	-2.9	41.9*	5.5	7.4	1.0
COc1ccccc1C(=O)NCC(=O)OCC(=O)Nc1ccc2[nH]c(=O)[nH]c2c1	-6.6	1.6	46.8*	-0.5	-2.9	0.0
COc1cc(/C=C2/C(=O)NN(c3ccc(Cl)c(Cl)c3)C2=O)cc([N+](=O)[O-])c1O	91.8*	10.4	8.7	6.4	9.1	4.0
CCc1nc2c(OCc3ccc(OC(F)F)cc3)cccn2c1N(C)C(=O)c1ccc(OC)cc1	x	-6.3	2.6	1.1	1.4	x
O=C1/C(=C\c2cc([N+](=O)[O-])ccc2O)SC(=S)N1Cc1ccc(Cl)cc1	-19.8	57.0*	18.6	4.0	-17.6	1.0
N#C/C(=C\c1ccc(C(=O)O)cc1)c1nc2sc3c(c2c(=O)[nH]1)CCCC3	75.7*	43.4	31.2	26.6	-6.4	x
CC(=O)c1cccc(-c2ccnc3c2CC(C(=O)NCc2cccs2)O3)c1 (centres undefined)	x	6.4	0.9	0.7	-1.0	x
Cc1cc(C)c(C)c(S(=O)(=O)Nc2cccc(S(=O)(=O)Nc3ccccc3C(=O)O)c2)c1C	-3.9	-1.1	20.7	-2.3	-6.1	1.0
O=C(NCc1ccccc1)C(C1CC1)n1c(Cc2cc(F)cc(F)c2)nc2ccccc21 (centres undefined)	x	x	2.9	-0.2	x	x
Cc1ccccc1Cn1c(C)c(C(=O)NCCC#N)sc1=O	x	0.8	3.1	-1.0	-0.1	x
O=c1c2ccccc2[nH]c2ccc(O)cc12	60.9*	32.9	5.4	6.6	7.6	7.0
CCC(CC)C(=O)N(C)c1c(C)nc2c(OCc3ccc(C#N)cc3)cccn12	x	-5.4	2.7	-1.3	-1.4	x
O=C(Nc1ccccc1)NN(C(=O)CCl)c1ccccc1	-1.4	7.6	69.9*	-1.6	-1.5	0.0
O=c1[nH][nH]c2c(N=Cc3ccccc3O)ccc(F)c12	91.5*	118.0*	91.9*	70.3*	94.2*	x
COc1ccc(-c2sc3ccccc3c2-c2ccc(OCCN(C)C)cc2)cc1	4.1	-22.7	-172.7	-1.0	8.3	0.0
COc1ccc(C(=O)N2CCC(C)(C(=O)O)C2)cc1OC (centres undefined)	x	1.4	-1.3	-1.7	-1.4	x
COc1ccc(CCNC(=O)c2ccc(OC)c(OC)c2)cc1OC	0.5	-2.6	10.8	0.3	-2.7	0.0
COc1ccc(NS(=O)(=O)c2cccc(C(=O)N/N=C/c3ccc(O)cc3)c2)cc1	-6.9	-0.4	62.5*	-0.3	-3.1	2.0
O=c1[nH]c2cc(Cl)ccc2n1-c1ccccc1	-12.7	1.0	40.1*	1.6	-6.6	0.0
